From ChEMBL document CHEMBL1255190, “The selected flavonol glycoside derived from Sophorae Flos improves glucose uptake and inhibits adipocyte differentiation via activation AMPK in 3T3-L1 cells” (Bioorg Med Chem Lett, 2010) come the findings set out here.

What all share (assay type): cell-based
Series [1] deals with 5'-AMP-activated protein kinase catalytic subunit alpha-2 (Mus musculus) (UniProt Q8BRK8). The series can be described thus: Inhibition of AMPK-mediated adipocyte differentiation in mouse 3T3L1 cells. The following applies: 3T3-L1. An outline of the steps:
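Compound (0, 5, 10 or 20 uM) co-applied with MDI differentiation medium on day 0 for 48 h. Differentiation ended at day 6 and lipid droplets were stained with Oil red O. Triplicate runs, means ± S.D.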

In series [2] the test system is 3T3-L1. The series can be described thus: Cytotoxicity against mouse 3T3L1 cells at 20 uM after 24 hrs. The following applies: 3t3-l1, 24 h. The method in brief: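 3T3-L1 cells exposed to compounds at 5-100 uM for 24 h. Viability was assessed under Mosmann's conditions.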
In series [3] the target is 5'-AMP-activated protein kinase catalytic subunit alpha-2 (Mus musculus) (UniProt Q8BRK8). Kind of series: Induction of AMPK phosphorylation in mouse 3T3L1 cells at 10 uM by Western blotting. The following applies: 3T3-L1. An outline of the steps: (§1)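 Mouse 3T3-L1 cells exposed to test compound at 10 uM. Phosphorylated AMPK and its downstream target ACC were detected by western blot. Experiments were run in triplicate, with data given as means ± S.D. Groups were compared by one-way ANOVA with the Newman-Keuls test, significance p < 0.05.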
5'-AMP-activated protein kinase catalytic subunit alpha-2 (Mus musculus), sequence (Q8BRK8 whole entry): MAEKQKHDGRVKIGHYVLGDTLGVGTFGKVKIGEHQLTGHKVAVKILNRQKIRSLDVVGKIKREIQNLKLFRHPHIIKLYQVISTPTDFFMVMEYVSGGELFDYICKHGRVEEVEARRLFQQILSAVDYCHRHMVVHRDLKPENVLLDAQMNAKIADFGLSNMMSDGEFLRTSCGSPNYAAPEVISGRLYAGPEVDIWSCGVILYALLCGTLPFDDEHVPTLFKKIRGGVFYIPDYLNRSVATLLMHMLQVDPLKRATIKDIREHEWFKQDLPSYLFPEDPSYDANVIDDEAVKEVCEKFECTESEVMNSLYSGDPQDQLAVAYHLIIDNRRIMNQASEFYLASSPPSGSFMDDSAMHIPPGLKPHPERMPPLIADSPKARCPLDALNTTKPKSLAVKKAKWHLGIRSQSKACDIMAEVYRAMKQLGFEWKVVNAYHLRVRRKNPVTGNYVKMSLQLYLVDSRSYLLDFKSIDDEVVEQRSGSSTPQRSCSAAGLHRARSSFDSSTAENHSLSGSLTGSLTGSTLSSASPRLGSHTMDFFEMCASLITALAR

Series [4] has the same target. The series can be described thus: Induction of AMPK-mediated ACC phosphorylation in mouse 3T3L1 cells at 10 uM by Western blotting. To be noted: 3T3-L1. An outline of the steps:
as §1
On the technique in general: In western blotting, separated proteins are transferred to a membrane and probed.

Series [5] has the same target. The series can be described thus: Inhibition of AMPK-mediated glucose uptake in mouse 3T3L1 cells. To be noted: 3T3-L1. The method in brief: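 Differentiated 3T3-L1 adipocytes incubated 1 h with 5, 10 or 20 uM, with 200 nM insulin as reference. 2-Deoxy-D-[3H]-glucose uptake was then measured. For AMPK dependence, 10 uM was tested with or without compound C (10 uM). Triplicate runs, means ± S.D., p<0.05.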

Series [6] shares this target. Kind of series: Inhibition of AMPK in mouse 3T3L1 cells assessed as inhibition of FAS level by Western blotting. To be noted: 3T3-L1. An outline of the steps: (§2)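 Western blot of lysates from 3T3-L1 cells undergoing MDI-induced differentiation. Cells received 0, 5, 10 or 20 uM from day 0. Probed for FAS, SREBP-1c, C/EBPa and PPARgamma. Triplicate runs; one-way ANOVA with Newman-Keuls test.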

Series [7] shares this target. The series can be described thus: Inhibition of AMPK in mouse 3T3L1 cells assessed as inhibition of SREBP1c level by Western blotting. To be noted: 3T3-L1. An outline of the steps:
as §2

The target is the same in series [8]. Kind of series: Inhibition of AMPK in mouse 3T3L1 cells assessed as inhibition of PPARgamma level by Western blotting. The following applies: 3T3-L1. The method in brief: as §2
The target is the same in series [9]. The series can be described thus: Inhibition of AMPK in mouse 3T3L1 cells assessed as inhibition of C/EBPalpha level by Western blotting. The following applies: 3T3-L1. The method in brief:
as §2

Series [10] shares this target. Kind of series: Inhibition of AMPK in mouse 3T3L1 cells assessed as inhibition of PPARgamma gene expression by RT-PCR. The following applies: 3T3-L1. The method in brief:
(§3)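 MDI-induced differentiating 3T3-L1 cells were given 0, 5, 10 or 20 uM. Per the legend, cells were treated for 6 h. RNA was extracted with Trizol and RT-PCR run with specific primers for the adipogenic markers. Triplicate runs; one-way ANOVA with Newman-Keuls test.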

The target is the same in series [11]. The series can be described thus: Inhibition of AMPK in mouse 3T3L1 cells assessed as inhibition of C/EBPalpha gene expression by RT-PCR. To be noted: 3T3-L1. An outline of the steps: as §3
Series [12] has the same target. The series can be described thus: Inhibition of AMPK in mouse 3T3L1 cells assessed as inhibition of FAS gene expression by RT-PCR. The following applies: 3T3-L1. An outline of the steps: as §3

Active and inactive are the calls of the source. The rule behind the calls is not given here.

Turning to `O=c1c(O)c(-c2ccc(O)c(O)c2)oc2cc(O)cc(O[C@@H]3O[C@H](CO)[C@@H](O)[C@H](O)[C@H]3O)c12`, in [1], the outcome was Active. For the same compound, the Activity result in series [2] is on record as “Non-toxic”.

Take `C[C@@H]1O[C@@H](OC[C@H]2O[C@@H](Oc3c(-c4ccc(O)c(O)c4)oc4cc(O)cc(O)c4c3=O)[C@H](O)[C@@H](O)[C@@H]2O)[C@H](O)[C@H](O)[C@H]1O` [RUTIN]: the outcome in [1] was Active. In addition, in [2], the Activity result is reported as “Non-toxic”.

With `O=c1c(O)c(-c2ccc(O)c(O)c2)oc2cc(O)cc(O)c12` [QUERCETIN], the outcome in series [3], in series [1] and in series [4] was Active. The Activity entry in series [2] is listed as “Non-toxic”.

Regarding `COc1cc(-c2oc3cc(O)cc(O)c3c(=O)c2O[C@@H]2O[C@H](CO[C@@H]3O[C@@H](C)[C@H](O)[C@@H](O)[C@H]3O)[C@@H](O)[C@H](O)[C@H]2O)ccc1O` [NARCISSIN], the outcome in series [1] was Active. In addition, in series [2], the Activity result is given as “Non-toxic”.

For the compound `O=c1c(O)c(-c2ccc(O)cc2)oc2cc(O)cc(O)c12` [KAEMPFEROL], in [1], the result was Active. Moreover, the Activity entry in series [2] is “Non-toxic”.

As for `C[C@@H]1O[C@@H](OC[C@H]2O[C@@H](Oc3c(-c4ccc(O)c(O)c4)oc4cc(O)cc(O)c4c3=O)[C@H](O)[C@@H](O)[C@@H]2O)[C@H](O)[C@H](O[C@@H]2OC[C@@H](O)[C@H](O)[C@H]2O)[C@H]1O`, the result in series [1] was Active. Further, the Activity entry in [2] is on record as “Non-toxic”.

With `O=c1c(O[C@@H]2O[C@H](CO)[C@@H](O)[C@H](O)[C@H]2O)c(-c2ccc(O)cc2)oc2cc(O)cc(O)c12` [ASTRAGALIN], in series [1], the outcome was Active. Moreover, the Activity result in series [2] is listed as “Non-toxic”.

As to `O=c1c(O[C@@H]2O[C@H](CO)[C@@H](O)[C@H](O)[C@H]2O)c(-c2ccc(O)c(O)c2)oc2cc(O)cc(O)c12` [ISOQUERCETIN], the result in series [1] was Active. Also, the Activity result in series [2] is “Non-toxic”.

As to `C[C@@H]1O[C@@H](OC[C@H]2O[C@@H](Oc3c(-c4ccc(O)c(O)c4)oc4cc(O)cc(O)c4c3=O)[C@H](O)[C@@H](O)[C@@H]2O)[C@H](O)[C@H](O[C@@H]2O[C@H](CO)[C@@H](O)[C@H](O)[C@H]2O)[C@H]1O`, the outcome in series [5], in [3], in series [1], in series [4], in series [10] and in series [11] was Active. The outcome in [12] was Active. Besides, the Activity result in [6] is “Dose-dependent effect”; in series [7] it was “Dose-dependent effect”; in [8] it was “Dose-dependent effect”; in series [9] it was “Dose-dependent effect”; in series [2] it was “Non-toxic”.
